Values after ≈ are worked out from the molar mass of the structure shown. Active and inactive are the calls of the source. No cut-off for these calls is given here.
Key:
[1] = system: Pseudomonas aeruginosa; test: Bactericidal activity against Pseudomonas aeruginosa ATCC 27853 assessed as maximum population size by time-kill study; type: functional, organism-based
In short: (§1)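 Parameters were fitted by mathematical modeling to 24 h time-kill data with gentamicin at 0 to 32 mg/liter and a baseline inoculum of 10^7 CFU/ml. Intrinsic growth rate (Kg) and maximal population size came from placebo controls. Kill-function parameters were then fitted to all active-treatment data simultaneously.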

[2] = system: Pseudomonas aeruginosa; test: Ratio of Cmax to MIC for Pseudomonas aeruginosa ATCC 27853 in PK/PD model at 2000 mg administered every 24 hrs; type: functional
[3] = system: Pseudomonas aeruginosa; test: Bactericidal activity against Pseudomonas aeruginosa ATCC 27853 assessed as concentration to achieve 50% of the maximal kill rate for the bacterial population by time-kill study; type: functional, organism-based; in short: as §1
[4] = system: Pseudomonas aeruginosa; test: Antibacterial activity against Pseudomonas aeruginosa ATCC 27853 after 24 hrs by modified broth macrodilution method; type: functional, organism-based
In short: (§2)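 Ca-MHB broth macrodilution per modified CLSI method, with serial twofold aminoglycoside dilutions and about 5 x 10^5 CFU/ml final inoculum from isolates subcultured twice on 5% blood agar. MIC was the lowest concentration with no visible growth after 24 h at 35°C in ambient air. Run in duplicate and repeated on at least one separate day.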

[5] = system: Pseudomonas aeruginosa; test: Ratio of Cmax to MIC for Pseudomonas aeruginosa ATCC 27853 in PK/PD model at 1500 mg administered every 12 hrs; type: functional
[6] = system: Pseudomonas aeruginosa; test: Bactericidal activity against Pseudomonas aeruginosa ATCC 27853 assessed as growth rate constant for the bacterial population by time-kill study; type: functional, organism-based; in short: as §1
[7] = system: Pseudomonas aeruginosa; test: Bactericidal activity against Pseudomonas aeruginosa ATCC 27853 assessed as maximal kill rate constant for the bacterial population by time-kill study; type: functional, organism-based; in short: as §1
[8] = system: Acinetobacter baumannii; test: Bactericidal activity against Acinetobacter baumannii ATCC BAA 747 at >16 mg/liter after 2 hrs by time-kill study; type: functional, organism-based
[9] = system: Acinetobacter baumannii; test: Bactericidal activity against Acinetobacter baumannii ATCC BAA 747 assessed as growth rate constant for the bacterial population by time-kill study; type: functional
In short: (§3)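 24-h time-kill data at a baseline inoculum of 10^7 CFU/ml were fitted to a mathematical model of a heterogeneous population. The fit ran in two steps. Growth rate (Kg) and maximal population size came from placebo control experiments. Those estimates were then held fixed while the kill-function parameters (maximal kill rate, concentration for 50% of maximal kill) were fitted to all active-treatment data together.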

[10] = system: Acinetobacter baumannii; test: Antibacterial activity against Acinetobacter baumannii ATCC BAA 747 after 24 hrs by modified broth macrodilution method; type: functional; settings: ATCC BAA 747, 24 h; in short: as §2
[11] = system: Acinetobacter baumannii; test: Bactericidal activity against Acinetobacter baumannii ATCC BAA 747 assessed as maximum population size by time-kill study; type: functional; in short: as §3
[12] = system: Acinetobacter baumannii; test: Bactericidal activity against Acinetobacter baumannii ATCC BAA 747 assessed as maximal kill rate constant for the bacterial population by time-kill study; type: functional; in short: as §3
[13] = system: Acinetobacter baumannii; test: Bactericidal activity against Acinetobacter baumannii ATCC BAA 747 assessed as concentration to achieve 50% of the maximal kill rate for the bacterial population by time-kill study; type: functional; in short: as §3

Compound | Activity [1] | Ratio [2] | C50k [3] | MBC [4] | MIC [4] | Ratio [5] | Activity [6] | Activity [7] | Activity [8] | Activity [9] | MBC [10] | MIC [10] | Activity [11] | Activity [12] | C50k [13]
GENTAMICIN | 9.8 ×10⁸ CFU/ml | 30 | 0.72 mg/L | 2 µg/mL | 2 µg/mL | 36 | 0.48 h⁻¹ | 4.68 h⁻¹ | – | – | – | – | – | – | –
NCC[C@H](O)C(=O)N[C@@H]1C[C@H](N)[C@@H](O[C@H]2O[C@H](CN)[C@@H](O)[C@H](O)[C@H]2O)[C@H](O)[C@H]1O[C@H]1O[C@H](CO)[C@@H](O)[C@H](N)[C@H]1O [AMIKACIN] | – | 20 | – | – | – | 13 | – | – | Active | 0.55 h⁻¹ | 8 µg/mL (≈ 13.7 µM) | 4 µg/mL (≈ 6.83 µM) | 6.62 ×10⁸ CFU/ml | 27.81 h⁻¹ | 1.56 mg/L

Source: ChEMBL document CHEMBL1275535, “Pharmacodynamic modeling of aminoglycosides against Pseudomonas aeruginosa and Acinetobacter baumannii: identifying dosing regimens to suppress resistance development” (2008)
